These results are taken from ChEMBL document CHEMBL4513216, “Probing the Open Global Health Chemical Diversity Library for Multistage-Active Starting Points for Next-Generation Antimalarials” (ACS Infect Dis, 2020).

Molecules are shown by their SMILES.

The nature of this series: Toxicity liver stage against HepG2, at 10uM. Further details: test concentration 10 uM, cell line HepG2-A16-CD81EGFP. The settings on record: human, HepG2-A16-CD81EGFP cells; read-out: INHIBITION
It is filed as cell-based. In a few lines:
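Uninfected HepG2-A16-CD81EGFP cells, 3 × 10^3 per well, 1536-well, plated on prespotted compound at 10 μM final, parasite-free screening media added to match infected plates; puromycin 10 μM positive, DMSO 0.5% negative; run in parallel with 48 h PbLuc assay at 37 °C, 5% CO2; viability by CellTiter-Glo luminescence, normalized to controls.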
Consider `O=C(NC[C@H]1OC[C@@H](NC(=O)c2ccccc2)[C@@H]1O)c1ccncc1`, for which the cytotoxicity at 10 µM amounted to 2.55%.

Turning to `CC[C@H]1CN2CC[C@H]1C[C@@H]2CNCc1ccc2c(c1)OCO2`, the cytotoxicity at 10 µM is -5.9%. Then `COC1CCN(C(=O)CC(C)(C)C)CC(=O)N(C)c2ccccc21` (configuration not stated), with 2.44%. `O=C(CCc1nc2cc(Br)cnc2[nH]1)NCCN1CCOCC1`: the cytotoxicity at 10 µM was 5.08%. As for `Cc1nc(N(C)C)nc(C)c1NS(=O)(=O)c1ccc(F)cc1F`, the cytotoxicity at 10 µM is -3.58%. For the compound `CN(C)C(=O)N1CCC(C2C(=O)Nc3ccccc32)CC1` (configuration not stated), the cytotoxicity at 10 µM worked out at 11.9%. Turning to `COCC(=O)N1CCC2(CC1)NC(=O)[C@H]1CN(C(=O)N(C)C)C[C@H]12`, the cytotoxicity at 10 µM is 7%. On to `Cc1cccc(CN2C(=O)CCC23CCN(C(=O)c2ccco2)CC3)c1`, for which the cytotoxicity at 10 µM came to 6.09%.

For the compound `CCn1cc2c(n1)C(COCC1CC1)CN(C(=O)c1cc(C)on1)C2` (configuration not stated), the cytotoxicity at 10 µM was determined as 17.8%.

Consider `CC(C)NC(=O)c1ccc2c(c1)C(c1nc[nH]n1)CN2C` (configuration not stated), for which the cytotoxicity at 10 µM is -141%.

As for `COCC1c2nnn(CC3CC3)c2CCN1C(=O)c1cc(C)on1` (configuration not stated), the cytotoxicity at 10 µM is -132%. Turning to `COC(=O)Cn1nc(-c2ccccc2F)ccc1=O`, the cytotoxicity at 10 µM amounted to 8.01%.

Turning to `CCc1nn(-c2cc(Oc3cccc(C)c3)nc(C)n2)c(N)c1C#N`, the cytotoxicity at 10 µM was -9.8%. Regarding `CCCNC(=O)Cn1nc(C(C)C)c2cnn(C(C)(C)C)c2c1=O`, the cytotoxicity at 10 µM was -20%. With `Cc1occc1C(=O)N1CCCC(C2=Nc3ccccc3S(=O)(=O)N2)C1` (configuration not stated), the cytotoxicity at 10 µM turned out to be 4.03%. For `CNC(=O)C1(C)CN(c2nnc(C)c3ccccc23)CCO1` (configuration not stated), the cytotoxicity at 10 µM is -1.61%. With `Cc1nc(C2CCCN(S(C)(=O)=O)C2)sc1Br` (configuration not stated), the cytotoxicity at 10 µM was -10.3%. Then `CC(C)(C)C(=O)N1CCCC1c1nccnc1Cl` (configuration not stated), with 2.83%; and `CN(C)S(=O)(=O)N1CCC(C)(c2ncc(C(N)=O)s2)CC1`, with -0.318%. On to `Cc1c(CN2CCCC2(C)C(=O)N2CCOCC2)cnn1C` (configuration not stated), for which the cytotoxicity at 10 µM was -6.29%. Take `Cc1ccnc(NC(=O)c2c(C)oc(C)c2C)c1`: the cytotoxicity at 10 µM is 17.2%.

For the compound `CC(C)(C)c1cnc(CN2CCCS(=O)(=O)CC2)o1`, the cytotoxicity at 10 µM is -3.97%. For the compound `c1cc(CNCCC2CCCO2)ccn1` (configuration not stated), the cytotoxicity at 10 µM is -0.95%.

Take `CC(c1ccc(F)cc1F)N1CCN(CCC(=O)NC(N)=O)CC1` (configuration not stated): the cytotoxicity at 10 µM is -8.58%.

As for `CNC(=O)C1CCCCN1C(=O)Cc1csc(-c2ccc(C)o2)n1` (configuration not stated), the cytotoxicity at 10 µM was 8.61%. Turning to `CCN(CCC#N)Cn1ncc2cn(-c3ccccc3)nc2c1=O`, the cytotoxicity at 10 µM is -14.5%. Take `CC(CNC(=O)CCn1cncn1)N1CCc2ccccc21` (configuration not stated): the cytotoxicity at 10 µM was -157%. The result for `Cc1ccc(C)n1-c1ccsc1C(=O)NCC(=O)N1CCCC1` reads -143%. For the compound `CCc1noc(Cn2c(=O)c3c(C(F)(F)F)cc(C)nc3n2C)n1`, the cytotoxicity at 10 µM is -3.44%.

Take `Cc1ccc(NC(=O)N2CCCN(C(N)=O)CC2)s1`: the cytotoxicity at 10 µM is -6.58%. Take `Cc1ncsc1C(=O)NCCNC(=O)OC(C)(C)C`: the cytotoxicity at 10 µM worked out at 4.73%. Regarding `Cc1n[nH]c(C2CN(CC(=O)NCc3sccc3C)CCO2)n1` (configuration not stated), the cytotoxicity at 10 µM was -4.75%. As to `O=S(=O)(NCC1COc2ccccc2C1)N1CCCCC1` (configuration not stated), the cytotoxicity at 10 µM is -0.628%. `COc1c(CNCc2cccnc2N2CCOCC2)c(C)nn1C`: the cytotoxicity at 10 µM is -151%. Regarding `CCc1nnc2n1CCN(C(=O)c1ccc3cc[nH]c3c1)C2`, the cytotoxicity at 10 µM is -6.43%. In the case of `CC(NC(=O)CCCOc1cccc(F)c1)c1ccncc1` (configuration not stated), the cytotoxicity at 10 µM was -3.6%. With `CCc1ccc(CNc2ccccc2CN2CCC(O)CC2)o1`, the cytotoxicity at 10 µM worked out at 4.34%. Then `Cc1ccccc1CN1CCCN(C(=O)c2ccn(C)c(=O)c2)CC1`, with 1.62%; and `CC(C(=O)NCC1CCN(c2ccncc2)CC1)S(C)(=O)=O` (configuration not stated), with 17.4%; and `CC(CCS(C)(=O)=O)NC(=O)NCc1ccc2ccccc2c1` (configuration not stated), with -137%. Consider `CCc1cccc(NC(=O)CNc2ccccc2OCCC(=O)OC)c1`, for which the cytotoxicity at 10 µM was 7.53%. Then `O=C(c1cnccn1)N(CCO)Cc1cc(Br)ccc1F`, with 5.64%; and `CCCn1nnnc1COc1ccc(C(=O)OC)cc1OC`, with -1.9%; and `CNC(=O)c1cccc(NC(=O)CN2CCCN(S(C)(=O)=O)CC2)c1`, with 3.56%. Take `CCNc1nnc(SC(C(=O)NCc2cccnc2)C(C)C)s1` (configuration not stated): the cytotoxicity at 10 µM was -13.3%. Turning to `CN(CC1CCOCC1)C(=O)NCCCN1CCCCC1`, the cytotoxicity at 10 µM turned out to be 0.105%. In the case of `N#Cc1c(F)cccc1N1CCN(C(=O)Nc2nncs2)CC1`, the cytotoxicity at 10 µM is -0.908%. Turning to `CNC(=O)CS(=O)(=O)Cc1coc(-c2ccc(OC)cc2)n1`, the cytotoxicity at 10 µM is -2.95%. For the compound `CCSc1cc(C(=O)NCCC(=O)Nc2ccccn2)ccn1`, the cytotoxicity at 10 µM was -8.62%. With `CN(C)CCCN1CC2(CCN(C3CCCOC3)CC2)OC1=O` (configuration not stated), the cytotoxicity at 10 µM was -5%. On to `CC(C)(C)c1cc(=O)[nH]c(-c2ccccc2CN2CCCCCC2)n1`, for which the cytotoxicity at 10 µM was -42%.

`Cc1nc(N)sc1C(=O)N1CCCC(COc2ccc(F)cc2)C1` (configuration not stated): the cytotoxicity at 10 µM was -143%.

With `CN(CCCc1ccccc1)C(=O)c1ccccc1NCC(=O)O`, the cytotoxicity at 10 µM is -6.96%. The result for `CCS(=O)(=O)c1ncc(CN(C)CCc2ccccn2)n1CCOC` reads -3.98%; that for `Cc1cccc(-c2nc3cc(S(=O)(=O)N4CCCC4)ccc3n2C)n1`, 16.8%; that for `CNc1cc(-c2ccc(COCCN)cc2)c2cc[nH]c2n1`, 5.89%. For the compound `COCc1nc(CNc2cc(C)nc(-c3ccccc3)n2)no1`, the cytotoxicity at 10 µM came out at 7.06%. On to `COCc1ncn(Cc2nc(-c3ccco3)oc2C)n1`, for which the cytotoxicity at 10 µM was -8.53%. Then `COc1ccc(Cl)cc1CN(C)C(=O)CN1C(=O)CCC1C` (configuration not stated), with 0.277%. Regarding `CCC[C@@H]1CN(Cc2ccccc2SC)C[C@H]1NC(C)=O`, the cytotoxicity at 10 µM is -5.73%. `CC(C)(N)c1cn(C2CCN(C3CCSCC3)CC2)nn1`: the cytotoxicity at 10 µM was -10.7%. As to `COCCOCC(=O)N1CCC2(CCCN(C3CCOCC3)C2=O)C1` (configuration not stated), the cytotoxicity at 10 µM was -133%. In the case of `Cc1cnc(Cn2cc(-c3cccc(C(C)N(C)C)c3)nn2)cn1` (configuration not stated), the cytotoxicity at 10 µM was -0.807%. For `CCc1ccc(-c2c(C)c(-c3cnn(C)c3)nc(N)c2C#N)o1`, the cytotoxicity at 10 µM is -133%. Turning to `CCNC(=O)[C@@H]1C[C@@H](NC(=O)c2cccn2C)CN1CCCSC`, the cytotoxicity at 10 µM is -122%. The result for `CCOCCOc1ccccc1C(=O)N1CCCC(c2ncc[nH]2)C1` (configuration not stated) reads -14.2%; that for `Cc1cnn(CC2CN(Cc3cccnc3)CCO2)c1` (configuration not stated), -3.27%. In the case of `CC(C)CC(=O)NS(=O)(=O)c1ccc2c(c1)OCCCO2`, the cytotoxicity at 10 µM is -9.02%.

In the case of `CC(C)c1nc2c(n1C)CCN(Cc1nc(-c3cccnc3)no1)C2`, the cytotoxicity at 10 µM is -1.43%. As for `COc1c(CNCCNC(=O)c2ccccc2F)c(C)nn1C`, the cytotoxicity at 10 µM is -0.644%. Consider `CCCNC(=O)NC(=O)CNC(C)(C)c1ccc2c(c1)OCO2`, for which the cytotoxicity at 10 µM was -12.7%.

On to `CC1COCCN1Cc1nc(-c2ccsc2)no1` (configuration not stated), for which the cytotoxicity at 10 µM was -17.8%. Take `Cc1nc(CN2CCCC(NCCCc3ccccc3)C2)no1` (configuration not stated): the cytotoxicity at 10 µM was -3.9%. Then `Cc1cccc(NC2CCN(C(=O)Nc3cc(F)ccc3F)CC2)n1`, with -10.7%; and `Cc1noc2ncc(C(=O)N3CCCC3c3ccsc3)cc12` (configuration not stated), with -10.4%. For `CN(C)c1cc(CNC(=O)c2c(F)cccc2F)ccn1`, the cytotoxicity at 10 µM is -18.1%.

For `CC(C)c1cnc(CN(C)C2CCN(CCCc3cnn(C)c3)C2)o1` (configuration not stated), the cytotoxicity at 10 µM is -13.3%. The result for `CCc1ncc2c(n1)CN(CC(=O)Nc1cc(C)on1)CC2` reads 0.049%. Regarding `COc1cccc(CN2CCCC(c3cc(C(N)=O)[nH]n3)C2)c1` (configuration not stated), the cytotoxicity at 10 µM is -1.67%.

For the compound `Cn1nc2c(cc1=O)CN(Cc1nc(-c3ccco3)no1)CC2`, the cytotoxicity at 10 µM was 1.22%. Then `O=C(NCCc1ccc(I)s1)N1CCC1`, with -11.1%; and `Cc1cnn(CC(C)NCc2nc(-c3ccsc3)oc2C)c1` (configuration not stated), with -2.6%.

Take `CN(C)CCN1CCN(C(=O)c2ccn(C)c(=O)c2)CC1`: the cytotoxicity at 10 µM was -4.14%.

As to `Cc1ccc(NC2CCN(C(=O)COC3CCCCC3)CC2)nn1`, the cytotoxicity at 10 µM came to 5.94%.

As to `Cc1ccc(S(=O)(=O)NC(=O)CCC2CCCO2)cc1` (configuration not stated), the cytotoxicity at 10 µM was -15.7%. Take `CC1COCCN1C(=O)c1cccc(OCc2cscn2)c1` (configuration not stated): the cytotoxicity at 10 µM was -9.93%. Turning to `Cc1cc(C2CCCN2Cc2cc(=O)n(C)c(=O)n2C)on1` (configuration not stated), the cytotoxicity at 10 µM is -4.72%. The result for `CN1CC(=O)N(c2ccccc2)CC12CCN(C(=O)c1ccnnc1)C2` (configuration not stated) reads 3.39%; that for `CN(C)CCOCC1CN(C(=O)c2cccn2C)Cc2ccnn2C1` (configuration not stated), 13.5%; that for `Cc1cccc(CN2CC[C@@H]3[C@@H]2CCN3C(=O)c2ccno2)n1`, -18.2%. `Cn1cc(C2CC(=O)NC23CCN(C(=O)Cc2ccccn2)CC3)cn1` (configuration not stated): the cytotoxicity at 10 µM was 5.06%.

Consider `CCS(=O)(=O)N1CC[C@H]2C(=O)N(Cc3cccnc3)CCO[C@H]2C1`, for which the cytotoxicity at 10 µM is -80.4%.

In the case of `O=C1CC2(CCN(CC3CC3)C2)CN1c1cccnc1` (configuration not stated), the cytotoxicity at 10 µM is -1.18%.

As for `CN(C)CCN1CCOCC2(CCN(Cc3ccc[nH]3)CC2)C1`, the cytotoxicity at 10 µM is 0.626%. For `CN1C(=O)CC(c2ccccc2)C12CCN(CC1CCOCC1)CC2` (configuration not stated), the cytotoxicity at 10 µM turned out to be 1.02%.

With `CN(Cc1cncnc1)[C@@H]1CN(C(=O)C2CC2)[C@@H]2CCCO[C@H]12`, the cytotoxicity at 10 µM was -112%. Consider `CC(=O)Nc1ccc(CN2C[C@@H]3CC[C@H]2CN(c2ncccn2)C3)cc1`, for which the cytotoxicity at 10 µM is -0.0298%.
